Measured values reported in PubChem BioAssay.
Values without a mark were called inactive. Inconclusive results are not listed. Activity calls are given as the source filed them.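 How the source made its calls, unless noted: active means RAM network inhibition above 8.4% in each of two replicates, 3 SD over the compound average; inconclusive means above 8.4% inhibition in only one replicate; inactive means 8.4% inhibition or less in each replicate.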

Tests used:
[1] = OD615 S. cerevisiae growth inhibition, permissive medium, pilot counter-assay, permissive growth control for S. cerevisiae lifespan shortening project (AID 705;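 active means growth inhibition above 25% in both replicates, a cutoff set 3 SD above the mean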); conditions: OD615, 24 h, at 10 µM, stronger effect = higher value
Procedure, shortened: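 System: Engineered DeaD yeast | Buffer or medium: SC raffinose/galactose permissive medium | Doses: 10 µM single dose, 0.25% DMSO | Times: 24 h exposure, 30 °C | Measured by: OD615 turbidity read | Read-out: Yeast growth inhibition indicated by reduced 24 h OD615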

[2] = Restrictive medium S. cerevisiae growth inhibition, OD615, pilot screen of yeast lifespan reduction project, restrictive growth control (AID 706;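 active means growth inhibition above a set limit, 3 SD over mean compound inhibition, in both replicates, cut at about 43% in these data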;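 further: modified DeaD lifespan yeast strain shifted to restrictive glucose medium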); conditions: OD615, 48 h, at 10 µM, stronger effect = higher value
Procedure, shortened: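 Assay system: engineered S. cerevisiae DeaD strain; Buffer or medium: CSMM-D glucose medium; Dosing: 10 µM compound, 0.25% DMSO; Times: cell pre-growth 4 h, compound exposure 48 h, 30 °C; Detection: absorbance (optical density) measured at 615 nm.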

[3] = viability gain of MRP-1-high H69AR cells under doxorubicin, pilot screen, MRP-1 activator project, CellTiter-Glo, duplicate (AID 807;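 active means viability increase at or above a cutoff of the median across tested compounds plus 3 SD, cut at about 8.5% in these data, passing the limit was not always enough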;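 further: compound pretreatment 18-22 h then 72 h combined with doxorubicin; 0% = doxorubicin alone and 100% = vehicle without doxorubicin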); conditions: H69AR viability with doxorubicin, CellTiter-Glo luminescence; at 10 µM; stronger effect = higher value
[4] = growth suppression of beta-catenin knockout HCT116, pilot screen, human colon tumor cells (AID 823;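 active means cell viability at or below a set limit in both duplicate runs, the limit being the all-compound median minus 4 SD, cut at about 23% in these data, passing the limit was not always enough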;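 further: 0% = wells killed by 20 µM Hyamine and 100% = untreated DMSO cell wells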); conditions: CellTiter-Glo, 60 h, at 10 µM, stronger effect = lower value
[5] = growth suppression of PTEN-deleted HCT116, pilot screen, cell-based, HCT116 clonal line, CellTiter-Glo (AID 824;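 active means viability at or below 27.92% in each of two runs, the all-compound median minus 4 SD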;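 further: 0% = 20 µM Hyamine control and 100% = vehicle cell control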); conditions: 60 h, at 10 µM, stronger effect = lower value
[6] = inhibitors of the yeast RAM network, pilot screen, dse1pr::URA3 reporter, 5-FOA selection (AID 869;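 active means inhibition over a set limit, the all-compound mean plus 3 SD, in both replicate runs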;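 further: 0% = DMSO wells with no growth and 100% = 10 µM 1-NA-PP1 with full growth; RAM network block rescues cells from 5-FOA so hits raise OD615 growth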); conditions: S. cerevisiae dse1pr::URA3 5-FOA growth, OD615, 2 d; at 10 µM; stronger effect = higher value; strain carries analog-sensitive mutant Cbk1 kinase
[7] = RAM signaling pathway blockade in yeast – S. cerevisiae, Pdr1DBD-CYC8 efflux-inhibited sensitized strain, primary screen (AID 1298);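 further: 0% = DMSO untreated cells without growth and 100% = 10 µM 1-NA-PP1 full growth; higher means more yeast growth rescued from 5-FOA killing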; conditions: S. cerevisiae cbk1-as DSE1-URA3 strain, 5-FOA growth OD615, 2 d; at 50 µM; stronger effect = higher value

SMILES | growth inhibition [1] | growth inhibition [2] | viability increase [3] | viability [4] | viability [5] | inhibition [6] | RAM network inhibition [7]
CCOC(=O)c1sc(NC(=O)c2cccnc2)nc1C | -7.2% | -2% | -3.19% | 102% | 97.7% | 1.7% | 1.1%
CC(C)Sc1nc2c(cnn2-c2ccc(F)cc2)c(=O)[nH]1 | -8.33% | -1.79% | -3.72% | 90.7% | 97.3% | 0.795% | 3.54%
CCOc1ccc(N2C(=O)c3ccccc3C2O)cc1 (stereo not given) | 6.33% | 11.8% | 1.68% | 101% | 87.5% | -0.05% | 2.58%
CC1(C)CC(=O)C2=C(C1)Nc1ccccc1NC2c1cccnc1 (stereo not given) | 7.14% | 1.02% | -3.43% | 96.1% | 93.6% | -0.195% | 0.21%
COc1ccc(N2C(=O)CC(NCc3cccc(F)c3)C2=O)cc1 (stereo not given) | -6.89% | -3.85% | -0.75% | 99.3% | 98% | 0.82% | 5.38%
CCN(CC)C(=O)C1CCN(S(=O)(=O)c2ccc(C3CNC(=O)C3)cc2)CC1 (stereo not given) | 3.76% | -0.015% | 0.02% | 99.9% | 106% | 1.81% | 2.47%
COc1ccc(CCNS(=O)(=O)c2ccc3c(c2)oc(=O)n3C)cc1OC | -5.33% | -1.19% | -0.83% | 105% | 94.2% | 2.37% | 0.8%
Cc1ccc(-n2nc3ccc(N)cc3n2)cc1 | -12.9% | 5.77% | -5.26% | 80% | 78.5% | 2.38% | 2.79%
CCC(=O)Nc1ccc(S(=O)(=O)N2CCc3ccccc3C2)cc1 | -7.58% | -3.42% | -3.43% | 89.1% | 90.1% | 0.395% | 10%
CCn1ncc(C2=NOC(C(=O)Nc3c(C)nn(Cc4ccc(F)cc4)c3C)C2)c1C (stereo not given) | -7.87% | -11.5% | 0.42% | 93.5% | 88.7% | 1.59% | 1.41%
O=C1CCC(=O)N1c1cccc(-c2nc3ccccc3o2)c1 | -7.93% | -2.65% | 0.42% | 106% | 105% | -0.245% | 4.59%
CS/C(=N\S(=O)(=O)c1ccc(N)cc1)NS(=O)(=O)c1cccs1 | -0.825% | -11.5% | -0.88% | 103% | 102% | 0.23% | 3.11%
COC(=O)CCC(=O)Nc1ccc(NC(=O)CCC(=O)OC)cc1 | -0.195% | 0.195% | -1.73% | 103% | 96.9% | 1.73% | 0.97%
O=C(CCCSc1nc2sc3c(c2c(=O)[nH]1)CCC3)NCCCO | -8.91% | 6.12% | 0.57% | 102% | 99.8% | 0.14% | 1.44%
O=C(Sc1nnc(-c2ccccc2)o1)N1c2ccccc2Sc2ccccc21 | 15.4% | 21.9% | -4.17% | 85.1% | 89.7% | 2.49% | 3.79%
CC(C)CCNC(=O)c1ccc2c(c1)N(Cc1ccccc1)C(=O)CS2=O (stereo not given) | -0.755% | 4.24% | 1.95% | 104% | 94% | 0.275% | 1.41%
COc1ccc(C2CC(c3cccc(C)c3)n3nc(N)nc3N2)cc1 (stereo not given) | 6.39% | 9.63% | -1.84% | 105% | 92.8% | 3.25% | 1.68%
Cn1c(NC(=O)c2cccs2)cc(=O)n(C)c1=O | 7.14% | 0.885% | -1.55% | 107% | 95.5% | 0.13% | -1.35%

SMILES | growth inhibition [1] | growth inhibition [2] | viability increase [3] | viability [4] | viability [5] | inhibition [6] | RAM network inhibition [7]
C=CCn1c(O)c(C2=c3ccccc3=NC2=O)sc1=Nc1ccc(O)cc1 | -4.33% | -12% | -8.74% | 2.1% (active) | 1.53% (active) | 1.98% | 2.7%
CCOc1cc2c(cc1OCC)C(c1ccc(O)c(OC)c1)NCC2 (stereo not given) | -5.95% | -11.5% | -3.12% | 75.3% | 81.6% | 2.12% | 1.63%
COc1cc(C2C3=C(CC(C)(C)CC3=O)N(C)C(=O)N2C)cc(OC)c1OC (stereo not given) | -7.27% | -16.8% | -0.06% | 104% | 103% | 0.385% | -0.15%
CCN(CC)S(=O)(=O)c1ccc(C(=O)Nc2ccc(OCC(=O)N3CCOCC3)cc2)cc1 | -6% | -11% | 0.35% | 86.6% | 95.4% | 0.185% | 4.45%
COc1ccc(C(=O)N2CCN(c3ccc(C)cc3)CC2)cc1OC | -10.4% | -14.2% | -1.27% | 103% | 90.2% | 0.81% | 3.75%
O=C(NCc1ccco1)C1CCCN(S(=O)(=O)c2cccc3cccnc23)C1 (stereo not given) | -10.6% | -8.38% | -4.15% | 96.4% | 94.4% | 0.595% | 0.89%
Cc1cc(OCC(=O)N(C)C)c2c(-c3ccccc3)cc(=O)oc2c1 | -3.89% | 2.71% | -3.03% | 97.4% | 94.7% | 0.915% | 5.21%
Cc1cccc(C)c1N1C(=O)c2ccccc2C1=O | -6.34% | -3.44% | -1.87% | 105% | 92.7% | 0.535% | 2.47%
COC(=O)c1cn(NC(=O)c2ccc3c(c2)OCO3)c(=O)c2ccccc12 | -4.02% | -1.45% | -2.75% | 96.3% | 97.3% | 1.44% | 6.69%
O=C(Nc1ncc(Br)s1)C(Cc1ccccc1)n1cccc1 (stereo not given) | -17.7% | -13.6% | -6.2% | 63.7% | 58% | 2.83% | -0.21%
CN1CCc2c(sc(NC(=O)c3ccc(S(=O)(=O)N4CCOCC4)cc3)c2C(N)=O)C1 | -5.07% | -4.6% | -0.65% | 111% | 103% | -0.19% | 7.28%
COC(=O)C1=C(C)NC(=O)NC1c1cn(-c2ccccc2)nc1-c1cccs1 (stereo not given) | 1.5% | 7.83% | -1.94% | 85.6% | 82.4% | 2.37% | 5.72%
CC1NC(=O)NC1CCCCC(=O)O (stereo not given) | -6.38% | 2.25% | 1.3% | 109% | 104% | 3.06% | 2.65%
O=C(C1COc2ccccc2O1)N1CCn2c(nc3ccccc32)C1 (stereo not given) | -13.1% | -3.57% | -2.64% | 106% | 92% | 1.85% | 4.61%
COc1ccc(-c2nnc3ccc(SCC(=O)N4CCCCCC4)nn23)cc1OC | 1.58% | -3.42% | -4.16% | 103% | 109% | 0.615% | 0.05%
Cc1nc2sc(C(c3ccc(C(C)C)cc3)N3CCN(CCO)CC3)c(O)n2n1 (stereo not given) | -9.91% | -9.61% | -0.75% | 97% | 98.1% | 1.58% | 2.77%
COc1cccc(N2CCN(c3ncnc4c3cnn4-c3ccc(C)cc3C)CC2)c1 | 4.2% | 3.35% | -8.59% | 7.71% (active) | 10.3% (active) | 1.66% | 8.39%
